According to ChEMBL document CHEMBL4715835, “Lipidic synthetic alkaloids as SK3 channel modulators. Synthesis and biological evaluation of 2-substituted tetrahydropyridine derivatives with potential anti-metastatic activity” (Eur J Med Chem, 2020):
Activity calls are given as the source filed them. No cut-off for these calls is given here.

What was measured:
[1] = Toxicity in human skin fibroblasts assessed as reduction in cell number after 48 hrs by Hoechst 33342 staining based assay; type: tissue-based, Fibroblast
Method in brief: (§1)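 4000 cells per well. Cells exposed 24 h after seeding to 6 concentrations ([…]) for 48 h. They were then fixed in cold 90% ethanol/5% acetic acid for 20 min and nuclei stained with Hoechst 33342. Plates imaged on a high-content reader. IC₅₀ calculated; normal diploid skin fibroblasts served as control cells.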

[2] = Toxicity in human Caco-2 cells assessed as reduction in cell number after 48 hrs by Hoechst 33342 staining based assay; method in brief: as §1
[3] = Toxicity in human PC-3 cells assessed as reduction in cell number after 48 hrs by Hoechst 33342 staining based assay; method in brief: as §1
[4] = Toxicity in human HCT-116 cells assessed as reduction in cell number after 48 hrs by Hoechst 33342 staining based assay; method in brief: as §1
[5] = Toxicity in human NCI-H727 cells assessed as reduction in cell number after 48 hrs by Hoechst 33342 staining based assay; method in brief: as §1
[6] = Toxicity in human MDA-MB-231 cells assessed as reduction in cell number after 48 hrs by Hoechst 33342 staining based assay; method in brief: as §1
[7] = target: Small conductance calcium-activated potassium channel protein 3 (Homo sapiens) (UniProt Q9UGI6); test: Inhibition of SK3 (unknown origin) expressed in HEK293 cells assessed as reduction in channel current at 10 uM with 0 mV holding potential measured within 100 secs by patch clamp electrophysiological method relative to control; type: cell-based; conditions: time 100.0 sec
Method in brief: (§2)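 Patch clamp on HEK-293 cells stably expressing SK3 (lentiviral). Compound added acutely; DMSO/methanol was the vehicle, and runs with or without apamin. Ramp from −80 to +80 mV, holding at 0 mV, 500 ms ramps at 4 s intervals. Current analyzed at 0 mV to minimize chloride currents, followed as a time course. Pipette solution adjusted to pH 7.2 with KOH.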

[8] = system: MDA-MB-435; test: Toxicity in human MDA-MB-435 cells assessed as mortality at 1 uM measured after 24 hrs by MTT assay relative to control; type: cell-based; conditions: mda-mb-435, 24 h
Method in brief: (§3)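 MTT viability assay: about 4 × 10⁴ MDA-MB-435s cells seeded in triplicate with the molecules (tested series 100 nM, 300 nM, 1 µM, 3 µM, 10 µM) and kept 24 h at 37 °C. Medium was then removed and cells incubated 45 min at 37 °C with tetrazolium salt, which viable cells reduce to formazan. Results given as % mortality.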

[9] = system: MDA-MB-435; test: Effect on calcium influx in human MDA-MB-435 cells harboring siRNA and siCTL at 1 uM measured after 1 hr by Fura2-AM dye based fluorescence assay; type: functional, cell-based
Method in brief: (§4)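 Constitutive Ca²⁺ entry in MDA-MB-435s shRD or shSK3 cells, measured 48 h after transfection with 30 nM siOrai1 or siCTL. Cells were treated 1 h with compound and loaded with Fura2-AM for 45 min at 37 °C. They were then resuspended in Ca²⁺-free solution for 20 s before 2 mM CaCl₂ was added. Emission read at 510 nm with 340/380 nm excitation. Steady-state signal normalized to control. Three experiments in triplicate.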

[10] = system: MDA-MB-435; test: Antimetastatic activity against human MDA-MB-435 cells assessed as reduction in cell migration at 1 uM after 24 hrs by […] relative to control; type: functional; parameters: scale not given: the % may be the effect or the level left
[11] = target: Small conductance calcium-activated potassium channel protein 3 (Homo sapiens) (UniProt Q9UGI6); test: Inhibition of SK3 in human MDA-MB-435 cells harboring SK3 shRNA assessed as reduction in Ca2+ influx at 1 uM measured after 1 hr by Fura2-AM dye based fluorescence assay; type: cell-based; method in brief: as §4
[12] = system: MDA-MB-435; test: Antimetastatic activity against human MDA-MB-435 cells harboring SK3 shRNA assessed as reduction in cell migration after 24 hrs by […]; type: functional, cell-based
[13] = target: Small conductance calcium-activated potassium channel protein 3 (Homo sapiens) (UniProt Q9UGI6); test: Inhibition of SK3 (unknown origin) expressed in HEK293 cells assessed as reduction in channel current at 10 uM with 0 mV holding potential by patch clamp electrophysiological method; type: cell-based; method in brief: as §2
[14] = system: MDA-MB-435; test: Toxicity in human MDA-MB-435 cells assessed as mortality at 10 uM measured after 24 hrs by MTT assay relative to control; type: cell-based; conditions: mda-mb-435, 24 h; method in brief: as §3
[15] = target: Small conductance calcium-activated potassium channel protein 3 (Homo sapiens) (UniProt Q9UGI6); test: Inhibition of SK3 (unknown origin) expressed in HEK293 cells assessed as reduction in channel current at 10 uM with 0 mV holding potential in presence of -apamin by patch clamp electrophysiological method; type: cell-based; method in brief: as §2
[16] = system: MDA-MB-435; test: Antimetastatic activity against human MDA-MB-435 cells harboring shRNA assessed as reduction in cell migration at 3 uM after 24 hrs by […] relative to control; type: functional; parameters: scale not given: the % may be the effect or the level left
[17] = Toxicity in human MCF7 cells assessed as reduction in cell number after 48 hrs by Hoechst 33342 staining based assay; method in brief: as §1
[18] = system: MDA-MB-435; test: Antimetastatic activity against human MDA-MB-435 cells harboring shRNA assessed as reduction in cell migration at 0.3 to 3 uM after 24 hrs by […]; type: functional, cell-based; conditions: dose 0.3-3 µM
[19] = system: MDA-MB-435; test: Effect on calcium influx in human MDA-MB-435 cells harboring siRNA and siOrai1 at 1 uM measured after 1 hr by Fura2-AM dye based fluorescence assay; type: functional, cell-based; method in brief: as §4
[20] = Toxicity in human Huh-7 cells assessed as reduction in cell number after 48 hrs by Hoechst 33342 staining based assay; method in brief: as §1
[21] = system: MDA-MB-435; test: Inhibition of SK3/Orai1 in human MDA-MB-435 cells harboring SK3 shRNA assessed as reduction in Ca2+ influx at 1 uM measured after 1 hr by Fura2-AM dye based fluorescence assay; type: cell-based; method in brief: as §4
[22] = system: MDA-MB-435; test: Toxicity in human MDA-MB-435 cells assessed as mortality at 3 uM measured after 24 hrs by MTT assay relative to control; type: cell-based; conditions: mda-mb-435, 24 h; method in brief: as §3

Sequence of Small conductance calcium-activated potassium channel protein 3 (Homo sapiens) (Q9UGI6 whole entry): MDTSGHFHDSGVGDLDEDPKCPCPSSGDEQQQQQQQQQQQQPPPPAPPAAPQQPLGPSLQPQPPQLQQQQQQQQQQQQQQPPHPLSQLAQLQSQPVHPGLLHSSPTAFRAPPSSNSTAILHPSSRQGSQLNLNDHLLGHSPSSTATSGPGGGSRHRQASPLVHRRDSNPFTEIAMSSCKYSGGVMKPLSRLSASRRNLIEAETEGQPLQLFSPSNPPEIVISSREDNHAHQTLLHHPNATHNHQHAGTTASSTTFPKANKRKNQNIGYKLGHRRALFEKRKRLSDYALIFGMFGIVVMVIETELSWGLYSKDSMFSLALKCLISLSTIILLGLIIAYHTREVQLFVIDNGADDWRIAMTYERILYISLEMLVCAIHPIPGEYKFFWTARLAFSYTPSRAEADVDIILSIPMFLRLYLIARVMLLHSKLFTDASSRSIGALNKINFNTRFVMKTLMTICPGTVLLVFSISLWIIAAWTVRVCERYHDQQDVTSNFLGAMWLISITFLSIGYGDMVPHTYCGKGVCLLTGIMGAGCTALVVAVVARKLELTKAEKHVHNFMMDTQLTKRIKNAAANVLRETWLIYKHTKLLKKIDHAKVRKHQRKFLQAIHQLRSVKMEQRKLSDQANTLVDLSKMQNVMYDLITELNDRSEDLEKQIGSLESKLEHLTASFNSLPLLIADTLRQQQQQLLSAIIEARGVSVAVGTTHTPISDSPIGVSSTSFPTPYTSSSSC

Q: What does the source list for COc1cccc2c1C(=O)c1c(O)c3c(c(O)c1C2=O)C[C@@](O)(C(=O)CO)C[C@@H]3O[C@H]1C[C@H](N)[C@H](O)[C@H](C)O1 [DOXORUBICIN]?
A: IC50 at 48 h [1]: 0.03 µM; IC50 at 48 h [2]: 0.17 µM; IC50 at 48 h [3]: 0.12 µM; IC50 at 48 h [4]: 0.12 µM; IC50 at 48 h [5]: 0.66 µM

Q: With CCCCCCCC/C=C\CCCCCCC[C@H](C[C@@H]1C=CCCN1C)OC(C)=O as the compound, how does the IC50 at 48 h [1] read?
A: The IC50 at 48 h was 13 µM.

Q: What about the IC50 at 48 h [6] of the same compound?
A: The IC50 at 48 h was 10 µM.

Q: And the IC50 at 48 h [2]?
A: The IC50 at 48 h was 9 µM.

Q: What about the inhibition [7] of the same compound?
A: The inhibition was 50%.

Q: What about the IC50 at 48 h [3] of the same compound?
A: The IC50 at 48 h was 8 µM.

Q: What about the mortality [8] of the same compound?
A: Its mortality is 0%.

Q: What about the Activity [9] of the same compound?
A: The Activity was “inactive”.

Q: And the Activity [10]?
A: Its Activity is 40%.

Q: What about the inhibition [11] of the same compound?
A: The inhibition was “inactive”.

Q: What about the Activity [12] of the same compound?
A: Its Activity is “Dose-dependent effect”.

Q: And the inhibition [13]?
A: Its inhibition is 70%.

Q: And the IC50 at 48 h [4]?
A: The IC50 at 48 h was 9 µM.

Q: And the mortality [14]?
A: Its mortality is 70%.

Q: And the inhibition [15]?
A: The inhibition was “Active”.

Q: And the Activity [16]?
A: Its Activity is “<=40%”.

Q: And the IC50 at 48 h [17]?
A: The IC50 at 48 h was 15 µM.

Q: And the Activity [18]?
A: Its Activity is “inactive”.

Q: And the Activity [19]?
A: The Activity was “inactive”.

Q: And the IC50 at 48 h [20]?
A: Its IC50 at 48 h is 10 µM.

Q: What about the inhibition [21] of the same compound?
A: The inhibition was “Active”.

Q: What about the IC50 at 48 h [5] of the same compound?
A: The IC50 at 48 h was 19 µM.

Q: With CCCCCCCCCCCCCCCCCC(O)Cc1ccccn1 (centres undefined) as the compound, how does the mortality [8] read?
A: The mortality was 0%.

Q: What about the mortality [14] of the same compound?
A: Its mortality is 0%.

Q: What does the source list for CCCCCCCCCCCCCCCCC[C@@H](O)C[C@@H]1CCCCN1C?
A: mortality [8]: 0%; mortality [14]: 35%

Q: For CCCCCCCCCCCCCCCCCC(Cc1cccc[n+]1C)OC.Cc1ccc(S(=O)(=O)[O-])cc1 (centres undefined), which mortality [8] is on record?
A: Its mortality is 30%.

Q: And the mortality [14]?
A: Its mortality is 80%.

Q: With CCCCCCCC/C=C\CCCCCCC[C@@H](O)C[C@@H]1C=CCCN1C as the compound, how does the IC50 at 48 h [1] read?
A: Its IC50 at 48 h is 9 µM.

Q: What about the IC50 at 48 h [6] of the same compound?
A: Its IC50 at 48 h is 8 µM.

Q: And the IC50 at 48 h [2]?
A: The IC50 at 48 h was 8 µM.

Q: And the mortality [22]?
A: The mortality was 80%.

Q: What about the IC50 at 48 h [3] of the same compound?
A: Its IC50 at 48 h is 7 µM.

Q: And the mortality [8]?
A: Its mortality is 30%.

Q: And the IC50 at 48 h [4]?
A: The IC50 at 48 h was 10 µM.

Q: What about the IC50 at 48 h [17] of the same compound?
A: Its IC50 at 48 h is 10 µM.

Q: And the IC50 at 48 h [20]?
A: Its IC50 at 48 h is 10 µM.

Q: What about the IC50 at 48 h [5] of the same compound?
A: The IC50 at 48 h was 9 µM.

Q: With CCCCCCCCCCCCCCCCCCCC(Cc1ccccn1)OC (centres undefined) as the compound, how does the mortality [22] read?
A: Its mortality is 20%.

Q: What about the mortality [8] of the same compound?
A: The mortality was 20%.

Q: Which IC50 at 48 h [1] does the source give for CCCCCCCCCCCCCCCCCCC[C@H](O)C[C@@H]1C=CCCN1C here?
A: Its IC50 at 48 h is > 25 µM.

Q: What about the IC50 at 48 h [6] of the same compound?
A: Its IC50 at 48 h is > 25 µM.

Q: And the IC50 at 48 h [2]?
A: The IC50 at 48 h was 14 µM.

Q: And the mortality [22]?
A: Its mortality is 30%.

Q: And the IC50 at 48 h [3]?
A: The IC50 at 48 h was > 25 µM.

Q: And the mortality [8]?
A: The mortality was 30%.

Q: What about the IC50 at 48 h [4] of the same compound?
A: Its IC50 at 48 h is > 25 µM.

Q: And the IC50 at 48 h [17]?
A: Its IC50 at 48 h is > 25 µM.

Q: And the IC50 at 48 h [20]?
A: Its IC50 at 48 h is > 25 µM.

Q: And the IC50 at 48 h [5]?
A: The IC50 at 48 h was > 25 µM.

Q: For CCCCCCCCCCCCCCCCC[C@H](C[C@@H]1C=CCCN1C)OC(C)=O, which IC50 at 48 h [1] is on record?
A: Its IC50 at 48 h is 18 µM.

Q: What about the IC50 at 48 h [6] of the same compound?
A: The IC50 at 48 h was 21 µM.

Q: And the IC50 at 48 h [2]?
A: Its IC50 at 48 h is 9 µM.

Q: And the IC50 at 48 h [3]?
A: Its IC50 at 48 h is 15 µM.

Q: And the mortality [8]?
A: Its mortality is 5%.

Q: And the IC50 at 48 h [4]?
A: Its IC50 at 48 h is 16 µM.

Q: And the mortality [14]?
A: Its mortality is 70%.

Q: What about the IC50 at 48 h [17] of the same compound?
A: The IC50 at 48 h was 19 µM.

Q: What about the IC50 at 48 h [20] of the same compound?
A: Its IC50 at 48 h is 22 µM.

Q: What about the IC50 at 48 h [5] of the same compound?
A: Its IC50 at 48 h is > 25 µM.
